STEP inh: STEP phosphatase inhibitors, primary screen, biochemical, fluorescence intensity, uHTS | AID 588621, 2011 | inhibition, % at 20 µM | recombinant STEP, OMFP fluorogenic substrate | Tyrosine-protein phosphatase non-receptor type 5 (Homo sapiens), P54829 | 360,000 tested, 0.25% active;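 active = inhibition at 20 µM, scaled per plate between control wells, above about 37%, limit read from the data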;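 also: 0% = DMSO with enzyme and substrate and 100% = substrate only without enzyme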
Target sequence (P54829 whole entry, looked up): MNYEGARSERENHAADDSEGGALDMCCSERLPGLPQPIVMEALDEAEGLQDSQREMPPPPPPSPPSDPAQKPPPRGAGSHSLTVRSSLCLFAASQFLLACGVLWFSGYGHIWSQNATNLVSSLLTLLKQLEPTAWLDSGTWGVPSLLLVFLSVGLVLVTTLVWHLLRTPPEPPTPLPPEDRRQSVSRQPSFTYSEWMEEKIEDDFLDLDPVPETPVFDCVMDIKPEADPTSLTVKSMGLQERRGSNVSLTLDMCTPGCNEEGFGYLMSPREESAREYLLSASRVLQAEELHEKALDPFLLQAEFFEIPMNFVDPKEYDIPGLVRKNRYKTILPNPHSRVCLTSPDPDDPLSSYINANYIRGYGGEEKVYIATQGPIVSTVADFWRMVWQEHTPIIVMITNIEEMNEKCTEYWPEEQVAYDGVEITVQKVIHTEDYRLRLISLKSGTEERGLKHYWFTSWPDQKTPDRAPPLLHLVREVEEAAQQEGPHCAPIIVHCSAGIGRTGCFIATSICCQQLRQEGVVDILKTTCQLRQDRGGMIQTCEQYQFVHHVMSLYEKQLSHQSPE
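Also added – OMFP at 25 µM · Test system – STEP tyrosine phosphatase · Technique – FITC-channel fluorescence of OMFP product · Schedule – 20 min at room temperature, dark · Evaluation – control-normalized % inhibition with plate pattern correction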
LMPTP inh: LMPTP phosphatase inhibitors, primary screen, biochemical, fluorescence intensity, uHTS; Low molecular weight phosphotyrosine protein phosphatase (Homo sapiens), P24666; recombinant LMPTP-A, OMFP fluorogenic substrate; inhibition, % at 20 µM; 360,000 tested, 0.22% active;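 active = compounds that cut the enzyme signal by at least half of the control window in the single-dose screen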;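 also: plate controls were DMSO wells with enzyme plus substrate for no effect and substrate without enzyme for full effect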
Target sequence (P24666 whole entry, looked up): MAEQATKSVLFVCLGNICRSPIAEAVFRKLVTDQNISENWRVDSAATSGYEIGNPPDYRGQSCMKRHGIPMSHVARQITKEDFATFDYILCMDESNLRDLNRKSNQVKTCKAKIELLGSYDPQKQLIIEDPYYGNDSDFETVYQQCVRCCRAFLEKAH
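Assay system: LMPTP-A, protein tyrosine phosphatase of low molecular weight / Medium: pH 6.0 Bis-Tris buffer with DTT and Triton X-100 / Schedule: 50 min enzyme reaction at room temperature, protected from light / Measured by: endpoint fluorescence intensity from OMFP dephosphorylation / Read-out basis: % inhibition relative to no-enzyme and uninhibited control wells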
Rpn11 block: Rpn11 (PSMD14) deubiquitinase inhibitors, primary screen, biochemical, fluorescence polarization, uHTS. 26S proteasome non-ATPase regulatory subunit 14 (Homo sapiens), O00487. human 26S proteasome, Ub4-pepOG fluorescence polarization; 20S core pre-blocked with epoxomicin. inhibition, % at 20 µM. 360,000 tested, 0.59% active. AID 588493, 2011;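 active = inhibition at 20 µM, scaled to each plate's controls, above about 33%, limit read from the data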
Scp1 inh: Scp-1 phosphatase inhibitors, primary screen, biochemical, colorimetric, uHTS; 340,000 tested, 0.88% active; Recombinant Scp1, phosphopeptide, malachite green phosphate absorbance; AID 493091, 2011; Carboxy-terminal domain RNA polymerase II polypeptide A small phosphatase 1 (Homo …; inhibition, % at 20 µM;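 active = inhibition above about 50% at 20 µM, limit read from the data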;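 also: plate controls were DMSO wells with enzyme for no effect and wells lacking enzyme for full effect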
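System: truncated SCP-1 phosphatase (76-261aa); medium: Tris acetate buffer pH 5.5 with MgCl2 and Tween-20; incubation: 45 min room-temperature reaction, 5 min colour, 30 min stabiliser; compound: single 20 µM dose, 1% DMSO; reagent: Phosphorylated 17-residue peptide substrate; read-out: % inhibition at 20 µM; technique: colorimetric free-phosphate detection, absorbance 630 nm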
DNMT1 inh: human DNMT1 methyltransferase inhibitors, primary screen, biochemical, molecular beacon, fluorescence, HinP1I cleavage, uHTS. inhibition (reported as % activation of signal), % at 10 µM. DNA (cytosine-5)-methyltransferase 1 (Homo sapiens), P26358. AID 588458, 2011. 360,000 tested, 0.83% active; in the data active = inhibition above about 50%
DNMT1 interf DR: spectral interference with molecular beacon fluorescence, dose response, artefact control for DNMT1 inhibitor project, biochemical, fluorescent molecular beacon | shares compounds with DNMT1 inh | spectral interference counter-screen | IC50, µM | 200 tested, under 10 active; call rule not given here
DNMT1 confirm: DNMT1 methyltransferase inhibitor retest, confirmation, biochemical, molecular beacon, fluorescence, single concentration | shares compounds with DNMT1 inh | DNMT1 molecular beacon HinP1I cleavage | inhibition, % at 10 µM | 2,300 tested, 8% active | AID 602385, 2012;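 active = average inhibition of at least 30% in the single-concentration confirmation test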
DNMT1 interf: shows spectral interference in the DNMT1 beacon assay; AID 602387; 2,300 tested, 1% active; DNMT1 molecular beacon spectral interference counterscreen, fluorescence 485/520; activation (fluorescence interference), % at 10 µM; shares compounds with DNMT1 inh;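 active = activation of at least 30% at 10 µM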;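 also: DNMT1 catalytic domain with a HinP1I cleavage step and a FAM/dabcyl DNA beacon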
* marks the source's active call; other numbers are inactive results; . = no result given. Only some compounds are listed: those with a hit (about 2% of all), similar ones and a draw of the others.

SMILES | STEP inh | LMPTP inh | Rpn11 block | Scp1 inh | DNMT1 inh | DNMT1 confirm | DNMT1 interf | others
CCc1nc(N)nc(N)c1-c1ccc(Cl)c([N+](=O)[O-])c1 | 0 | 47 | 4 | 4 | 2 | . | .
O=[N+]([O-])c1ccc(NN=Cc2cccc([N+](=O)[O-])c2)cc1 | 13 | 36 | 14 | -8 | 72* | 4 | -1
CCn1c2ccccc2c2cc(NC(=O)c3coc(=O)c(Br)c3)ccc21 | -7 | 4 | -36 | . | 51* | 16 | 8
C[C@H](NC(=O)CCC1CCC(=O)N1)c1ccccc1 (stereo partly specified) | -1 | -3 | 7 | 0 | 1 | . | .
CC(=O)NN1C(=O)/C(=C/c2ccc(Br)o2)SC1=S | 20 | 1 | 34 | 30 | 88* | 13 | 5
COc1ccc(NC(=O)N(C)[C@H]2C[C@H]3c4[nH]c5ccc(-c6cccc(C)c6)cc5c4CCN3C[C@H]2[C@H](C)O)cc1 | -2 | -2 | 9 | . | -14 | . | .
COc1ccc(C2(c3ccc(OC)cc3)NC(=O)N(CC(=O)Nc3cc(C)ccc3OC)C2=O)cc1 | 0 | 5 | 7 | -13 | -5 | . | .
CC(C)(C)OC(=O)NCCCCCNC(=O)c1[nH]cnc1C(=O)NC1CCN(C(=O)OC(C)(C)C)CC1 | -1 | 3 | 2 | 0 | 76* | 8 | 7
Cn1c2ccccc2c(=O)c2c(=O)n(Cc3ccccc3)c(-c3ccc(F)cc3)nc21 | 1 | 1 | -5 | 0 | 63* | 0 | 0
Cc1ccc(CN2CC(C(=O)Nc3ncccc3C)CC2=O)cc1 (stereo unspecified) | -4 | -1 | -1 | 1 | -1 | . | .
CC1CCCC/C1=N\NC(=S)NCCc1ccccc1 (stereo unspecified) | -1 | 0 | -3 | -1 | 0 | . | .
Cc1cc([N+](=O)[O-])ccc1N | 0 | 1 | 0 | 1 | 0 | . | .
COc1ccc2nc(N3CCCC3)[nH]c2c1 | 1 | -1 | 1 | -8 | 88* | 6 | 2
CC(NC(=O)CN(c1ccc(Cl)cc1)S(C)(=O)=O)c1ccccc1 (stereo unspecified) | -2 | -1 | 3 | -10 | 58* | 7 | 5
COc1ccc(S(=O)(=O)N(C)C[C@H]2Oc3ncc(-c4ccncc4)cc3C(=O)N([C@@H](C)CO)C[C@@H]2C)cc1 | 0 | -2 | -3 | . | 5 | . | .
COc1ccc(C=NCCc2ccc(OC)c(OC)c2)cc1OC | -1 | -1 | 6 | . | 13 | . | .
O=C(/C=C/c1ccco1)Nc1ccccc1C(=O)O | 11 | 0 | -10 | 54* | 80* | 7 | -6
O=C1OC(c2cccs2)=N/C1=C/c1ccc(-c2cccc(C(=O)O)c2)o1 | 16 | 1 | 32 | 65* | 85* | 13 | -1
CCOC(=O)C1=C(C)N(C[C@@H]2CC[C@@H](Cc3ccc(-c4ccccc4)cc3)O2)C(=O)NC1c1ccc(SCc2ccco2)c([N+](=O)[O-])c1 (stereo partly specified) | 1 | 6 | -5 | 35 | 94* | 6 | -4
CC(NC(=O)c1cc2c(=O)n(C)c3ccccc3c2n1C)c1ccc2c(c1)OCCO2 (stereo unspecified) | 2 | 3 | 21 | 3 | -1 | . | .
CCOc1ccc(S(=O)(=O)N2CCC(C(=O)NC3CC3)CC2)cc1C | 2 | 0 | 1 | -2 | 2 | . | .
O=C(NCCCCc1ccccc1)C12CN(Cc3ccccc3)CC1C(c1ccc([N+](=O)[O-])cc1)=NO2 (stereo unspecified) | 1 | 4 | 3 | 4 | 2 | . | .
COCCCNC(=O)c1cc2cc(Br)ccc2oc1=O | -3 | 1 | 4 | 1 | 0 | . | .
COc1ccc(Cl)cc1C(=O)Nn1cnnc1 | -3 | -1 | 6 | -5 | 1 | . | .
CCc1ccc(NC(=O)CCn2c(=O)c3cccn3c3ccccc32)cc1 | -1 | 3 | 17 | -8 | -3 | . | .
SMILES | STEP inh | LMPTP inh | Rpn11 block | Scp1 inh | DNMT1 inh | DNMT1 confirm | DNMT1 interf | others
O=C1/C(=C/c2ccco2)SC(=S)N1CC1CCCO1 (stereo unspecified) | 47* | 32 | 7 | 63* | 71* | 1 | 0
O=C(CSC1=NS(=O)(=O)c2cc(F)ccc2N1)NCc1ccc(F)cc1 | -3 | 0 | -2 | -9 | 1 | . | .
O=C(C[C@H]1C[C@H](C(=O)N2CCOCC2)[C@@]2(CCC3CCCC3)c3[nH]c4cc(-c5ccco5)ccc4c3CCN2C1=O)NCCc1ccccn1 | 3 | -3 | 11 | 7 | -27 | . | .
NC(=O)CC(NC(=O)c1cccc(Br)c1)c1ccc(N2CCN(c3ccccn3)CC2)c([N+](=O)[O-])c1 (stereo unspecified) | -2 | 1 | -2 | -7 | 103* | 5 | 9
O=C1NN(c2ccccc2)C(=O)/C1=C/c1ccc(Sc2ccc(Cl)cc2)o1 | 2 | 5 | 1 | 9 | 88* | 19 | 7
Nc1cc(S(=O)(=O)Nc2ccc(Cl)cc2)ccc1N1CCOCC1 | 13 | 2 | 5 | -1 | 169* | 2 | 4
O=C(NCc1cc(C(F)(F)F)ccc1Cl)c1cccc2c1C(=O)c1ccc(N3CCOCC3)cc1S2(=O)=O | -3 | -2 | 34 | -6 | 62* | 8 | 2
O=C(Cn1cncc1-c1ccc([N+](=O)[O-])cc1)Nc1cccc2ccccc12 | 2 | 6 | -2 | 13 | 50* | 7 | -3
CSc1nc2sc3c(c2c(=O)n1C)CCC3 | -5 | -2 | 5 | -5 | -6 | . | .
O=Cc1cccc(OCc2cn(CC(=O)c3ccc(O)cc3)nn2)c1 | 2 | -1 | -4 | . | 58* | 4 | -4
Nc1c(N(CCC2=CCCCC2)C(=O)Cc2ccc(F)cc2)c(=O)[nH]c(=O)n1Cc1ccccc1 | 0 | -2 | 4 | -5 | 0 | . | .

Source: PubChem BioAssay (Sanford-Burnham Center for Chemical Genomics)
